{
  "source": "paper PMC5003678",
  "about": "(European journal of medicinal chemistry, 2016)",
  "key": {"[1]": {"system": "six cancer cell lines (HL-60, HCT-116, PC3, SF295, MDA-MB-435, OVCAR-8)", "assay": "MTT cytotoxicity assay, cancer cell lines overall", "format": "cell-based, human", "conditions": "classified by IC50"}, "[2]": {"system": "SF295 (human glioblastoma cells)", "conditions": "read-out: Cytotoxic activity IC50 (95% CI) SF295; 72 h exposure; ref [41]; cited from earlier work"}, "[3]": {"system": "HL-60 (human promyelocytic leukemia cells)", "conditions": "read-out: Cytotoxic activity IC50 (95% CI) HL-60; 72 h exposure; ref [41]; cited from earlier work"}, "intracellular ROS": {"system": "intracellular ROS", "assay": "Generation of intracellular ROS", "format": "cell-based"}, "PC3 cells": {"system": "PC3 cells", "assay": "Annexin V/PI detection of phosphatidylserine externalization", "format": "cell-based, human", "conditions": "5 μM, 6 h; for phosphatidylserine externalization, pre-treated with NAC: 5 mM NAC pre-exposure (24 h); for phosphatidylserine externalization, co-treated with dicoumarol: dicoumarol 50 μM", "in_short": "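PC3 cells were grown in RPMI 1640 with 10% FBS, 2 mM L-glutamine and penicillin/streptomycin at 37 °C and 5% CO2. They were exposed to 5 μM test compound for 6 h, either after a 24 h pre-exposure to 5 mM N-acetylcysteine or with 50 μM dicoumarol co-treatment. Cells were stained with FITC-Annexin V plus PI and read by flow cytometry, with early apoptosis as FITC only and late as FITC+PI. 10,000 events were counted per experiment, debris excluded, n = 3.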"}, "[4]": {"system": "A549 cells (human non-small cell lung adenocarcinoma)", "assay": "DNA survival assay, NQO1-dependency with or without dicoumarol", "format": "cell-based", "conditions": "two hours exposure"}},
  "data": [
    {"molecule": "C#Cc1cccc(NC2CC(C)(C)OC3=C2C(=O)c2ccccc2C3=O)c1", "note": "(stereo not drawn) [Compound 4, 4-((3-ethynylphenyl)amino)-2,2-dimethyl-3,4-dihydro-2H-benzo[g]chromene-5,10-dione]", "values": [
      {"measurement": "activity classification against cancer cell lines", "setting": "[1]", "value": "non-active"}
    ]},
    {"molecule": "CC1(C)OC2=C(C(=O)C(=O)c3ccccc32)C(N=[N+]=[N-])[C@@H]1Br", "note": "(stereo partly drawn) [Compound 9]", "values": [
      {"measurement": "IC50", "setting": "[2]", "value": 1.93, "unit": "µM"},
      {"measurement": "IC50", "setting": "[3]", "value": 1.43, "unit": "µM"}
    ]},
    {"molecule": "CC1(C)OC2=C(C(=O)C(=O)c3ccccc32)C1Nc1cccc(-c2cn(C[Se]c3ccccc3)nn2)c1", "note": "(stereo not drawn) [Compound 21, 2,2-dimethyl-3-((3-(1-((phenylselanyl)methyl)-1H-1,2,3-triazol-4-yl)phenyl)amino)-2,3-dihydronaphtho[1,2-b]furan-4,5-dione]", "values": [
      {"measurement": "generation of intracellular ROS, pre-exposed with NAC", "setting": "intracellular ROS; cultures pre-exposed with NAC", "value": "not able to generate ROS"},
      {"measurement": "generation of intracellular ROS", "setting": "intracellular ROS; short exposure (1 h)", "value": "led to the generation of intracellular ROS"},
      {"measurement": "phosphatidylserine externalization", "setting": "PC3 cells", "value": "significant increase"},
      {"measurement": "phosphatidylserine externalization, pre-treated with NAC", "setting": "PC3 cells", "value": "not observed"},
      {"measurement": "phosphatidylserine externalization, co-treated with dicoumarol", "setting": "PC3 cells", "value": "not observed"},
      {"measurement": "activity classification against cancer cell lines", "setting": "[1]", "value": "highly active (highly active (IC50 < 2 μM))"},
      {"measurement": "NQO1 Specific", "setting": "[4]", "value": "NQO1-dependent"}
    ]},
    {"molecule": "CC1(C)OC2=C(C(=O)C(=O)c3ccccc32)C1n1cc(C[Se]c2ccccc2)nn1", "note": "(stereo not drawn) [Compound 22, 2,2-dimethyl-3-(4-((phenylselanyl)methyl)-1H-1,2,3-triazol-1-yl)-2,3-dihydronaphtho[1,2-b]furan-4,5-dione]", "values": [
      {"measurement": "phosphatidylserine externalization", "setting": "PC3 cells", "value": "significant increase"},
      {"measurement": "phosphatidylserine externalization, pre-treated with NAC", "setting": "PC3 cells", "value": "not observed"},
      {"measurement": "phosphatidylserine externalization, co-treated with dicoumarol", "setting": "PC3 cells", "value": "not observed"},
      {"measurement": "NQO1 Specific", "setting": "[4]", "value": "NQO1-dependent"}
    ]},
    {"molecule": "O=C1C(=O)c2ccccc2C2=C1CC(Cn1cc(C[Se]c3ccccc3)nn1)O2", "note": "(stereo not drawn) [Compound 26, 2-((4-((phenylselanyl)methyl)-1H-1,2,3-triazol-1-yl)methyl)-2,3-dihydronaphtho[1,2-b]furan-4,5-dione]", "values": [
      {"measurement": "activity classification against cancer cell lines", "setting": "[1]", "value": "highly active (highly active (IC50 < 2 μM))"}
    ]}
  ]
}
